From PubChem BioAssay
Calls of active or inactive are those of the source.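 Rule for the calls, unless noted: active = GFP response above 150% of the DMSO level; inconclusive = fewer than 70 events counted for a yeast strain; inactive = the rest.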

What was measured:
[1] = hit retest on RPL19A-GFP reporter strain – cell-based, S. cerevisiae, flow cytometry, cherry picks, mother/daughter gates, confirmation (AID 2270;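 active = GFP response below 50% of the DMSO control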); conditions: 3 h, at 10 µM, stronger effect = lower value, 100 = same GFP as DMSO wells
[2] = yeast TOR pathway reporter LAP4-GFP change – cell-based, cherry picks, flow cytometry, mother/daughter gates, confirmation (AID 2271;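 active = GFP response above 150% of the DMSO control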;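 note: ratio of sample to DMSO plate mean so 100% equals DMSO level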); conditions: S. cerevisiae LAP4-GFP strain, 3 h, at 10 µM, stronger effect = higher value, 100 means same as DMSO control
Outline: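 Material: Alexa Fluor 633-labelled Saccharomyces cerevisiae GFP-fusion strain, single-plex | Amount: Yeast cells seeded at OD600 of 0.2 | Buffer or medium: SC growth medium | Schedule: 3 h exposure, 30 °C | Measured by: HT flow cytometry, GFP fluorescence channel | Evaluation: % GFP response vs DMSO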

[3] = TOR pathway reporter MEP2-GFP, retest of hits – S. cerevisiae, flow cytometry GFP, cherry picks, confirmation (AID 2272;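 active = GFP response above 150% of the DMSO control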;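 note: ratio of well signal to plate DMSO mean so 100% equals DMSO level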); conditions: S. cerevisiae MEP2-GFP strain, 3 h, at 10 µM, stronger effect = higher value
[4] = yeast AGP1-GFP fluorescence change, single-dose – cell-based, flow cytometry, S. cerevisiae, cherry picks, confirmation (AID 2273);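 note: median GFP channel fluorescence over the whole cell population gate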; conditions: S. cerevisiae AGP1-GFP strain, 3 h, at 10 µM
[5] = TOR pathway CIT2 reporter hit retest – S. cerevisiae, GFP fusion, cherry picks, mother/daughter gates, confirmation (AID 2274); conditions: S. cerevisiae CIT2-GFP strain, flow cytometry, 3 h, at 10 µM, stronger effect = higher value
[6] = measured here: daughter cell gate
[7] = measured here: mother cell gate
[8] = measured here: daughter cell gate response
[9] = measured here: mother cell gate response

Structure (SMILES) | GFP response vs DMSO [1] | GFP response vs DMSO [1, 6] [%] | GFP response vs DMSO [1, 7] [%] | GFP response relative to DMSO [2] | GFP response relative to DMSO [2, 8] [%] | GFP response relative to DMSO [2, 9] [%] | GFP response vs DMSO [3] | GFP response, % of DMSO [4] | GFP response, % of DMSO [5] | GFP response, % of DMSO [5, 6] [%] | GFP response, % of DMSO [5, 7] [%]
Cc1ccccc1C(=O)Nc1cccc(N)c1 | 99% (inactive) | 98.6 | 98.6 | 93.1% (inactive) | 94.2 | 94.1 | 101% (inactive) | 105% (inactive) | 97.3% (inactive) | 95.6 | 96.8
COc1ccc(N2C(=O)C(Cl)=C(NCc3ccccc3)C2=O)cc1 | 96.5% (inactive) | 93 | 95.9 | 111% (inactive) | 111 | 112 | 99.3% (inactive) | 95.9% (inactive) | 91.7% (inactive) | 92.3 | 90.4
CCOC(=O)Cc1csc(NC(=O)c2sc3nc4cc(C)ccc4cc3c2N)n1 | 98.6% (inactive) | 100 | 89.8 | 104% (inactive) | 92 | 111 | 114% (inactive) | 104% (inactive) | 105% (inactive) | 102 | 104
CS(=O)(=O)N1N=C(c2ccc3nccnc3c2)CC1c1ccccc1 (stereo unspecified) | 99.8% (inactive) | 102 | 98.2 | 100% (inactive) | 102 | 99.5 | 101% (inactive) | 98.4% (inactive) | 103% (inactive) | 103 | 102
O=S(=O)(c1ccc(Oc2ccc(Br)cc2)cc1)N1CCOCC1 | 103% (inactive) | 102 | 103 | 86% (inactive) | 86.4 | 83.7 | 97.5% (inactive) | 90.1% (inactive) | 95% (inactive) | 96.4 | 93.3
CCCOc1ccc(C(=O)NNC(=S)NC(=O)c2ccccc2)cc1 | 114% (inactive) | 111 | 113 | 149% (inactive) | 136 | 150 | 128% (inactive) | 98.3% (inactive) | 114% (inactive) | 116 | 108
COc1cc(OC)cc(C(=O)N2CCN(c3ccccc3F)CC2)c1 | 98.6% (inactive) | 97.3 | 99.1 | 97.4% (inactive) | 98.7 | 98.3 | 100% (inactive) | 98.3% (inactive) | 99.1% (inactive) | 99.7 | 98.7
O=C(Nc1ccccc1)c1c(F)cccc1F | 103% (inactive) | 103 | 103 | 97% (inactive) | 97.5 | 96.2 | 105% (inactive) | 102% (inactive) | 106% (inactive) | 103 | 107
CN(C)c1ccc(N=Cc2nc(-c3ccccc3)oc2OC(=O)c2cccc(Cl)c2)cc1 | 101% (inactive) | 99.2 | 101 | 97.4% (inactive) | 97.2 | 99.3 | 100% (inactive) | 98.7% (inactive) | 102% (inactive) | 99.7 | 102
O=S(=O)(/N=C(/Nc1ccc(F)cc1F)c1ccc(Cl)cc1)c1ccccc1 | 101% (inactive) | 101 | 103 | 96.5% (inactive) | 96.5 | 96.5 | 102% (inactive) | 96.9% (inactive) | 96.4% (inactive) | 98.3 | 95.6
Cc1ccccc1Sc1ncnc2onc(C)c12 | 98.5% (inactive) | 99 | 96.9 | 97.7% (inactive) | 96 | 97.4 | 106% (inactive) | 104% (inactive) | 98.6% (inactive) | 101 | 98.2
Cc1cc(C)n(C(=O)/C(C#N)=N\Nc2ccccc2[N+](=O)[O-])n1 | 91.7% (inactive) | 71.4 | 88.6 | 138% (inactive) | 98.7 | 154 | 163% (inactive) | 123% (inactive) | 102% (inactive) | 73.6 | 105
Cc1ccc(C2=NN(S(C)(=O)=O)C(c3ccc4c(c3)OCO4)C2)cc1 (stereo unspecified) | 101% (inactive) | 99.6 | 102 | 116% (inactive) | 115 | 115 | 141% (inactive) | 103% (inactive) | 129% (inactive) | 130 | 119
O=c1c(-c2ccc(Cl)cc2)[n+]([O-])c2ccccc2n1O | 103% (inactive) | 102 | 103 | 193% (active) | 141 | 177 | 112% (inactive) | 93% (inactive) | 92.1% (inactive) | 90.9 | 91
COC(=O)CCS(=O)(=O)c1nc(-c2ccccc2)cc(C(F)(F)F)n1 | 100% (inactive) | 102 | 95.8 | 168% (active) | 161 | 170 | 136% (inactive) | 130% (inactive) | 102% (inactive) | 110 | 93.7
C=CCOc1ccc(C(=O)n2cc(C(=O)OC)c3ccccc32)cc1 | 95.6% (inactive) | 97.1 | 96.4 | 96.7% (inactive) | 99.2 | 96.1 | 96.2% (inactive) | 101% (inactive) | 101% (inactive) | 103 | 101
Cc1ccc(N2C(=O)C(Cl)=C(NCc3ccccc3)C2=O)c(C)c1 | 96.2% (inactive) | 95.2 | 97 | 106% (inactive) | 104 | 107 | 101% (inactive) | 100% (inactive) | 94.4% (inactive) | 95.6 | 94.4
Cc1cc(C)c(S(=O)(=O)ON2C(=O)c3ccccc3C2=O)cc1C | 88.4% (inactive) | 90.8 | 76.7 | 255% (active) | 209 | 252 | 114% (inactive) | 97.5% (inactive) | 102% (inactive) | 98.3 | 71.1
COc1cc(/C=C2\N=C(c3ccccc3)OC2=O)ccc1OCc1c(C)no[n+]1[O-] | 103% (inactive) | 101 | 103 | 96.5% (inactive) | 97.9 | 96.5 | 104% (inactive) | 97.5% (inactive) | 99.3% (inactive) | 100 | 96.8
CCOc1ccccc1C1N=C(c2ccc(OC)cc2)CC(c2ccccc2O)N1 (stereo unspecified) | 102% (inactive) | 103 | 100 | 106% (inactive) | 99.7 | 109 | 105% (inactive) | 102% (inactive) | 110% (inactive) | 108 | 109
CCSc1nnc(NC(=O)c2nc(S(=O)(=O)Cc3ccc(F)cc3)ncc2Cl)s1 | 102% (inactive) | 99 | 103 | 103% (inactive) | 108 | 103 | 104% (inactive) | 102% (inactive) | 112% (inactive) | 110 | 113
O=C(O)c1ccc2c3c(ncnc13)-c1ccccc1C2=O | 113% (inactive) | 95.3 | 107 | 135% (inactive) | 130 | 134 | 135% (inactive) | 105% (inactive) | 123% (inactive) | 105 | 117
O=C1c2ccsc2SCCN1Cc1ccccc1Cl | 94.2% (inactive) | 92 | 95.7 | 111% (inactive) | 102 | 114 | 90.5% (inactive) | 97.5% (inactive) | 93% (inactive) | 93.8 | 90.7
O=C(N/N=C\c1ccc(F)cc1)c1cc(OCC(F)(F)F)ccc1OCC(F)(F)F | 99.1% (inactive) | 99.3 | 99.2 | 100% (inactive) | 95 | 99.5 | 102% (inactive) | 105% (inactive) | 105% (inactive) | 106 | 103
O=C1C2C3C=CC(CO)(O3)C2C(=O)N1c1ccc(-c2ccccc2)cc1 (stereo unspecified) | 109% (inactive) | 103 | 94.9 | 334% (active) | 156 | 304 | 103% (inactive) | 97.8% (inactive) | 91.5% (inactive) | 97.4 | 82.1
Cc1ccc(S(=O)(=O)c2ncccc2[N+](=O)[O-])cc1 | 92.2% (inactive) | 93.2 | 89.1 | 129% (inactive) | 123 | 131 | 105% (inactive) | 109% (inactive) | 94.4% (inactive) | 97.4 | 91.9
